Experimental data: ChEMBL document CHEMBL4028909, “Discovery of an Orally Bioavailable Benzofuran Analogue That Serves as a β-Amyloid Aggregation Inhibitor for the Potential Treatment of Alzheimer's Disease” (J Med Chem, 2018)
Activity calls are given as the source filed them. No cut-off for these calls is given here.

Biological target: Amyloid-beta precursor protein (Homo sapiens) (UniProt P05067)
Test: Induction of HFIP-pretreated amyloid beta (1 to 42) (unknown origin) disaggregation after 48 hrs by silver staining-based SDS-PAGE analysis
How it was run: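 Aβ aggregates were incubated with compound for 48 h, with congo red as positive control. Size distribution (monomer, dimer, trimer, high-molecular-weight species) was analysed by SDS-PAGE with silver staining at the start and at the end of incubation.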

Amyloid-beta precursor protein (Homo sapiens), sequence (P05067 whole entry): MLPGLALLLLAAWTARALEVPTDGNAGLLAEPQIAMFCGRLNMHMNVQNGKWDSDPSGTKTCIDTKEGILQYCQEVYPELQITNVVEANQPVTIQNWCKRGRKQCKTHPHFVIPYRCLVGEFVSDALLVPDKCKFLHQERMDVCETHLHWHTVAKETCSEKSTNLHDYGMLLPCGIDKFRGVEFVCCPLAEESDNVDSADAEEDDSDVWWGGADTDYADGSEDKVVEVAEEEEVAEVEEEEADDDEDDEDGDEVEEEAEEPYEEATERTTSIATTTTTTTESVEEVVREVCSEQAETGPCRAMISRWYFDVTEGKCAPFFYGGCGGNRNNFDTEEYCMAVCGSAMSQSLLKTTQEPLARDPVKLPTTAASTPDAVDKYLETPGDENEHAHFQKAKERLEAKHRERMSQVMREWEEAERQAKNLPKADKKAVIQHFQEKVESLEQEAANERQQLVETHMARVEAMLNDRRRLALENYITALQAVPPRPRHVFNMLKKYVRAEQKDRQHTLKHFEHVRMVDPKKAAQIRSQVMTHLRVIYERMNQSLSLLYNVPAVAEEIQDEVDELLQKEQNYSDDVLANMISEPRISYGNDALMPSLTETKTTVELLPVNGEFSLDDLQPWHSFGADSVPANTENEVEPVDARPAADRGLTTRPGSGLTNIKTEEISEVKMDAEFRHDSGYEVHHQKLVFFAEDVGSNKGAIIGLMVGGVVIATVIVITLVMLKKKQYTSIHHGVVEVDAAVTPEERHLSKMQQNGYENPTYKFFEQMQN

Activity: Active
SMILES: Nc1c(/N=N/c2ccc(-c3ccc(/N=N/c4cc(S(=O)(=O)O)c5ccccc5c4N)cc3)cc2)cc(S(=O)(=O)O)c2ccccc12
